Measurements pooled from the literature.
Lines come from different studies, so protocols differ.
Read-out: cell growth or viability

CNc1ncc2c(/C=C/C(=O)N3CCC(OC)CC3)nn(Cc3ccc(C)cc3)c2n1 — EC50 (OE33; resazurin; 5 days): 2490 nM
CC(C)(C)c1cnc(CSc2cnc(NC(=O)C3CCN(CCCCCSc4cccc5c4CN(C4CCC(=O)NC4=O)C5=O)CC3)s2)o1 (stereo not drawn) — viability (HH; CCK-8; 0.2 µM): 0%
C=CC(=O)NC1CCN(c2ncc3ncnc(Nc4ccc(Oc5ccc6c(c5)ncn6C)c(C)c4)c3n2)CC1 — EC50 (NCI-H292): 82.6 nM
Nc1ncnc2c1c(/C=C/C(=O)N1CCCCC1)nn2CC1CCCC1 — EC50 (OE33; resazurin; 5 days): > 30000 nM
CC(=NNC(N)=S)c1ccc(Nc2nnc(-c3ccc(Cl)cc3)c3ccccc23)cc1 — viability (HepG2; MTT; 78 nM, 24 h): 95.6%
CC(C)(C)c1cnc(CSc2cnc(NC(=O)C3CCN(CCCCCCCCSc4cccc5c4C(=O)N(C4CCC(=O)NC4=O)C5=O)CC3)s2)o1 (stereo not drawn) — viability (HH; CCK-8; 10 nM): 98.2%
O=C(Nc1ccc(Oc2nnc(-c3ccc(Cl)cc3)c3ccccc23)cc1)c1ccccc1 — cell death (HepG2; MTT; 0.312 µM): 67.5%
CC(C)(C)c1cnc(CSc2cnc(NC(=O)C3CCN(C(=O)CCCSc4cccc5c4C(=O)N(C4CCC(=O)NC4=O)C5=O)CC3)s2)o1 (stereo not drawn) — viability (HH; CCK-8; 1 nM): 98.1%
CNc1ncc2c(/C=C/C(=O)N3CCC(OC)CC3)nn(CCC(C)C)c2n1 — EC50 (OE33; resazurin; 5 days): 19700 nM
S=C(Nc1ccccc1)Nc1ccc(Oc2nnc(-c3ccc(Cl)cc3)c3ccccc23)cc1 — cell death (HepG2; MTT; 10 µM): 97.2%
CNc1ncc2c(/C=C/C(=O)N3CCC(OC)CC3)nn(Cc3ccc(C(F)(F)F)cc3)c2n1 — EC50 (OE33; resazurin; 5 days): 1320 nM
CC(C)(C)c1cnc(CSc2cnc(NC(=O)C3CCN(CCCCCCCCSc4cccc5c4CN(C4CCC(=O)NC4=O)C5=O)CC3)s2)o1 (stereo not drawn) — viability (HH; CCK-8; 10 nM): 99.7%
